Results as given in ChEMBL document CHEMBL4145511, “Synthesis and leishmanicidal activity of eugenol derivatives bearing 1,2,3-triazole functionalities” (Eur J Med Chem, 2018).
Values after ≈ are worked out from the molar mass of the structure shown. Active and inactive are the calls of the source. The calls are words filed in the database; no cut-off is given here.

Assays:
[1] = system: Peritoneal macrophage; experiment: Cytotoxicity against BALB/c mouse peritoneal macrophages at 1 to 100 umol/L after 48 hrs by optical microscopy; type: cell-based
[2] = Selectivity index, ratio of LD50 for BALB/c mouse peritoneal macrophages to IC50 for antileishmanial activity against Leishmania amazonensis WHOM/BR/75/Josefa amastigote forms; type: toxicity; conditions: for selectivity ratio: BALB/c, peritoneal macrophages, read-out: Selectivity Index
[3] = system: Peritoneal macrophage; experiment: (§1) Cytotoxicity against BALB/c mouse peritoneal macrophages assessed as increase in LDH release; type: cell-based; conditions: peritoneal macrophage
Summary of the method: (§2)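 LDH released into the medium from macrophages was read at 340 nm. Cells in 2% Triton X-100 gave maximum release and cells in medium gave minimum release. Release was expressed as percent of the positive control, and the 50% value was obtained by linear regression.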

[4] = system: Leishmania amazonensis; experiment: Antileishmanial activity against Leishmania amazonensis WHOM/BR/75/Josefa amastigote forms infected in BALB/c mouse peritoneal macrophages after 72 hrs by hematological staining-based microscopic analysis; type: functional, organism-based
Summary of the method: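 Peritoneal macrophages from BALB/c mice collected in ice-cold DMEM, plated at 2 × 10⁶/mL in chamber slides, 1 h at 37 °C and 4% CO₂, non-adherent cells washed off. Infected with stationary-phase promastigotes at 5:1 parasite/macrophage, free parasites washed off after 4 h. Treated, then stained with a hematological dye and amastigotes counted by optical microscopy; triplicate means.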

[5] = as §1; type: cell-based, Peritoneal macrophage; conditions: BALB/c, peritoneal macrophages, read-out: LD50 (the source's name); summary of the method: as §2
[6] = system: Leishmania amazonensis; experiment: Antileishmanial activity against GFP expressing Leishmania amazonensis WHOM/BR/75/Josefa promastigote forms after 72 hrs by fluorescence assay; type: functional, organism-based
Summary of the method: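 GFP-transfected L. amazonensis WHOM/BR/75/Josefa promastigotes grown at 26 °C in M199 with penicillin, streptomycin, 10% heat-inactivated fetal calf serum and 2% human urine, kept under geneticin selection. Compounds dissolved in DMSO (final ≤1%), medium with 5% HIFCS, 72 h at 27 °C. Fluorescence read at 435/538 nm; triplicates, percent inhibition versus medium-only control.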

[7] = system: Leishmania amazonensis; experiment: Antileishmanial activity against Leishmania amazonensis WHOM/BR/75/Josefa amastigote forms infected in BALB/c mouse peritoneal macrophages after 48 hrs by optical microscopy; type: functional, organism-based
Summary of the method: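 BALB/c mouse peritoneal macrophages collected in ice-cold DMEM, plated at 2 × 10⁶/mL, and held 1 h at 37 °C with 4% CO₂. Non-adherent cells were washed off with PBS. Stationary-phase promastigotes were added at a 5:1 parasite:macrophage ratio at 35 °C with 5% CO₂, and free parasites were washed off after 4 h. After 48 h of treatment, slides were stained with a hematological dye and parasites were counted by optical microscopy.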

[8] = system: Leishmania amazonensis; experiment: Antileishmanial activity against Leishmania amazonensis MHOM/BR/75/Josefa promastigote forms by trypan blue assay; type: functional, organism-based
[9] = system: Peritoneal macrophage; experiment: Induction of nitric oxide production in BALB/c mouse peritoneal macrophages; type: functional, cell-based
[10] = Leishmania amazonensis, WHOM/BR/75/Josefa, 72 h, read-out: IC50

Row | Molecule | IC50 [6] [µM] | other results
1 | MEGLUMINE ANTIMONATE [listing 1 of 2 here] |  | Activity [1]: Non-Toxic; Selectivity Index [2]: 1.6; LD50 [3]: 75.5 µg/mL; IC50 [4]: 45.5 µg/mL
2 | N=C(N)c1ccc(OCCCCCOc2ccc(C(=N)N)cc2)cc1 [PENTAMIDINE] | 4.2 | selectivity ratio [2]: 4.7; CC50 [5]: 8.5 µM; IC50 [4, 10]: 1.8 µM
3 | C=CCc1ccc(OCc2cn(Cc3cc(Cl)ccc3Cl)nn2)c(OC)c1 | 49.2 | 
4 | C=CCc1ccc(OCc2cn(Cc3ccc(C)cc3)nn2)c(OC)c1 | 106 | 
5 | C=CCc1ccc(OCCCc2cn(Cc3ccc(OC)cc3)nn2)c(OC)c1 | 120 | 
6 | MEGLUMINE ANTIMONATE [listing 2 of 2 here] |  | Activity [7]: Active
7 | C=CCc1ccc(OCCCc2cn(Cc3cccc(Br)c3)nn2)c(OC)c1 | 980 | 
8 | C=CCc1ccc(OCCCc2cn(Cc3ccc(OC(F)(F)F)cc3)nn2)c(OC)c1 | 146 | 
9 | C=CCc1ccc(OCCCc2cn(Cc3ccc(F)cc3)nn2)c(OC)c1 | 32.2 | 
10 | C[C@@H]1[C@H](O)[C@@H](C)/C=C/C=C/C=C/C=C/C=C/C=C/C=C/[C@H](O[C@@H]2O[C@H](C)[C@@H](O)[C@H](N)[C@@H]2O)C[C@@H]2O[C@](O)(C[C@@H](O)C[C@@H](O)[C@H](O)CC[C@@H](O)C[C@@H](O)CC(=O)O[C@H]1C)C[C@H](O)[C@H]2C(=O)O [AMPHOTERICIN B] | 0.4 | 
11 | C=CCc1ccc(OCc2cn(Cc3ccc(Br)cc3)nn2)c(OC)c1 | 993 | 
12 | C=CCc1ccc(OCc2cn(Cc3ccccc3)nn2)c(OC)c1 | 30.2 | 
13 | C=CCc1ccc(OCc2cn(Cc3ccc(OC(F)(F)F)cc3)nn2)c(OC)c1 | 322 | 
14 | C=CCc1ccc(OCCCc2cn(Cc3ccccc3)nn2)c(OC)c1 | 37.9 | 
15 | C=CCc1ccc(O)c(OC)c1 [EUGENOL] |  | IC50 [8]: 80 µg/mL (≈ 487 µM)
16 | C=CCc1ccc(OCc2cn(Cc3ccc(F)c(F)c3)nn2)c(OC)c1 | 969 | 

Row | Molecule | IC50 [6] [µM] | other results
17 | C=CCc1ccc(OCCCc2cn(Cc3ccc(Cl)cc3)nn2)c(OC)c1 | 817 | 
18 | C=CCc1ccc(OCc2cn(Cc3ccc(OC)cc3)nn2)c(OC)c1 | 425 | 
19 | C=CCc1ccc(OCCCc2cn(Cc3ccc(F)c(F)c3)nn2)c(OC)c1 | 178 | 
20 | C=CCc1ccc(OCCCc2cn(Cc3ccccc3Br)nn2)c(OC)c1 | 913 | 
21 | C=CCc1ccc(OCCCc2cn(Cc3ccc(C(F)(F)F)cc3)nn2)c(OC)c1 | 295 | 
22 | C=CCc1ccc(OCCCc2cn(Cc3ccc(I)cc3)nn2)c(OC)c1 | 279 | 
23 | C=CCc1ccc(OCCCc2cn(Cc3ccc(Br)cc3)nn2)c(OC)c1 | 287 | 
24 | C=CCc1ccc(OCc2cn(Cc3ccc(F)cc3)nn2)c(OC)c1 | 59.4 | 
25 | C=CCc1ccc(OCc2cn(Cc3ccc(I)cc3)nn2)c(OC)c1 | 2010 | 
26 | C=CCc1ccc(OCc2cn(Cc3cccc(Br)c3)nn2)c(OC)c1 | 156 | 
27 | C=CCc1ccc(OCc2cn(Cc3ccc([N+](=O)[O-])cc3)nn2)c(OC)c1 | 130 | 
28 | C=CCc1ccc(OCc2cn(Cc3ccc(Cl)cc3)nn2)c(OC)c1 | 1780 | 
29 | C=CCc1ccc(OCc2cn(Cc3ccc(C(F)(F)F)cc3)nn2)c(OC)c1 | 2010 | 
30 | C=CCc1ccc(OCc2cn(Cc3ccccc3Br)nn2)c(OC)c1 | 160 | 
31 | C=CCc1ccc(OCCCc2cn(Cc3ccc(C)cc3)nn2)c(OC)c1 | 7.4 | Activity [1]: Non-Toxic; Activity [7]: Active; selectivity ratio [2]: 132; Activity [9]: inactive; CC50 [5]: 212 µM; IC50 [4, 10]: 1.6 µM
32 | C=CCc1ccc(OCCCc2cn(Cc3ccc([N+](=O)[O-])cc3)nn2)c(OC)c1 | 173 | 
